# Kir21 block = Kir2.1 (mouse) channel inhibition; 0.85% of 310,000 active; AID 1672; HEK293-Kir2.1, FluxOR thallium flux fluorescence; stronger effect = lower value; B-score at 10 µM;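 active = fluorescence ratio B-score at or below minus 3 SD of library scores, with starting-brightness B-score within 2 SD, cut at about -4.2 in these data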;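 note: channel flux triggered by added potassium and thallium sulfate stimulus; B-score of peak minus minimum fluorescence over baseline after thallium stimulus; more negative B-score means stronger Kir2.1 block with less thallium influx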
# hERG rescue = compounds protecting human hERG from proarrhythmic drug block | Q12809 | CHO-hERG, FluxOR thallium flux, dofetilide IC70 present | activation (rescue from dofetilide block), less the hit threshold, % at 10 µM | 0.51% of 310,000 active | AID 1511;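 active = activation above the mean of controls blocked by dofetilide plus 5 SD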;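 note: thallium influx through hERG after potassium depolarization seen as dye fluorescence rise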
# KCNK9 inh = inhibitors of human KCNK9 two-pore domain potassium channel. HEK293 KCNK9, FluxOR thallium flux fluorescence; stronger effect = lower value. B-score at 10 µM. 1.2% of 310,000 active. AID 488922;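 active = ratio B-score over 3 SD below the library mean, with starting fluorescence within 5 SD of its mean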;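 note: negative B-score means less thallium flux so channel inhibition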
# KCNQ1 inh = human KCNQ1 channel inhibition | P51787 | CHO-K1 KCNQ1, FluxOR thallium flux fluorescence; stronger effect = higher value | B-score at 10 µM | 1.3% of 310,000 active | AID 2642;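 active = compounds whose thallium flux B-score, printed positive for inhibition, exceeds three library SD while starting fluorescence stays within three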;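 note: channel opened by potassium depolarization with thallium stimulus after 20 min compound exposure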
# KCNQ1 act = human KCNQ1 channel potentiation or activation. P51787. CHO-K1 KCNQ1, thallium flux FluxOR fluorescence; stronger effect = higher value. B-score at 10 µM. 0.35% of 310,000 active;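 active = fluorescence ratio B-score, a plate-corrected score, at least three library SD, with initial intensity B-score within 5 SD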
#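 assay system = KCNQ1-transfected CHO-K1 cells | medium = assay buffer with matched DMSO | probe or stimulus = depolarizing K+/Tl+ stimulus, K2SO4 and Tl2SO4 each 12.5 mM in 5x stock | dosing = single dose | incubation = dye 90 min, compound 20 min, room temperature | detection = kinetic FluxOR fluorescence, 10 s baseline plus 110 s post-stimulus | evaluation = ratio B score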
# KCNK3 block = human KCNK3 channel inhibition, primary screen; CHO-KCNK3 thallium flux, FluxOR fluorescence; stronger effect = lower value; 0.84% of 340,000 active; O14649; B-score at 10 µM;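 active = B-score under library mean minus 4 SD, starting fluorescence ratio at most library mean plus 5 SD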;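 note: more negative B-score means stronger inhibition of thallium flux through KCNK3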
# * hit, by the source's call; i = inactive; / = not tested or not shown. Compounds with a hit are over-represented: about 3.7% of the library has one in this group of screens.
SMILES,Kir21 block,hERG rescue,KCNK9 inh,KCNQ1 inh,KCNQ1 act,KCNK3 block
CC(NC(=O)c1ccccc1F)c1nnc(SCC(=O)Nc2nnc(C3CC3)s2)n1C (stereo unspecified),1.8,-3,i,i,i,i
CCN(CC)CCCNc1ccc(-c2nnc(-c3ccc(OCC(C)C)cc3)o2)cn1,-6.5*,-25,i,9*,i,i
Cc1ccccc1Cn1nc(C)c(NC(=O)c2ccccc2)c1C,0.62,7.6*,i,i,i,i
O=C(COC(=O)CSc1ccc(Cl)cc1)Nc1ccc2[nH]c(=O)[nH]c2c1,/,/,/,/,/,i
CC1(C)CC[C@]2(CO)[C@@H](O)C[C@]3(C)C(=CCC4[C@@]5(C)CC[C@H](O)C(C)(C)C5CC[C@]43C)[C@@H]2C1 (stereo partly specified),0.6,0,i,i,34*,/
Cn1c(-c2sccc2OCc2ccc(Cl)cc2Cl)n[nH]c1=S,-5.5*,-11,i,i,i,i
O=C(N=C1c2ccccc2CN1c1ccc(F)c(Cl)c1)c1cccnc1Cl,-0.21,-7,-11*,i,i,/
COC(=O)c1ccnc(/C=N/O)c1,0.36,6.2*,i,i,i,i
CC1CCN(CCC(=O)Nc2ccc(Br)cc2)CC1,-4.9*,-8,i,i,i,i
Cn1cc(/C=C/c2cc[n+](C)cc2)c2cc(F)ccc21,-12,-36,i,i,i,i
COc1cc(C2C(C#N)=C(N)Oc3cc(O)ccc32)cc2c1OCO2 (stereo unspecified),-1.9,-10,i,i,i,i
COc1ccc(OC)c(C(=O)c2c(C)oc3cc([N+](=O)[O-])c(O)c([N+](=O)[O-])c23)c1,1.7,-9,i,i,i,i
O=C(c1ccccc1)c1c2c(cc3sc4ccccc4[n+]13)-c1cccc3cccc-2c13,/,/,/,/,/,i
C/C(N)=C(/C#N)C(=O)CSc1nc2ccccc2n1CC(C)C,-0.68,-7,i,i,i,i
CCOC(=O)C1=C(CSc2nc(-c3ccncc3)ccc2C#N)OC(N)=C(C#N)C1c1ccc(OC)cc1 (stereo unspecified),-0.18,-12,-7.9*,i,i,i
Cc1cc(C(=O)COc2cc(F)ccc2[N+](=O)[O-])c(C)n1CC1CCCO1 (stereo unspecified),/,/,/,/,/,i
Cc1cc(C)c(NC(=O)CNC(=O)[C@@H]2CCCN2C(=O)c2cccs2)c(C)c1,/,/,/,/,/,i
CCOC(=O)c1cc(-c2ccccc2)sc1NC(=O)C(C)N1C(=O)c2ccccc2C1=O (stereo unspecified),0.72,-3,-8*,i,i,i
CC(=O)CC1OC(=O)C(Br)=C1NCc1ccccc1 (stereo unspecified),-3.6,-7,i,6*,i,i
CC1CC2(CCCCC2)Nc2ccc3ccccc3c21 (stereo unspecified),-0.14,-4,i,i,i,i
Cc1onc(-c2c(Cl)cccc2Cl)c1C(=O)c1ccc(F)cc1,-2.2,-8,i,i,i,i
Cc1ccc(S(=O)(=O)NC(CC(C)C)C(=O)N2CCN(C/C=C/c3ccccc3)CC2)cc1 (stereo unspecified),/,/,/,/,/,i
Nc1nc(=O)n(C2CCCO2)cc1Br (stereo unspecified),/,/,/,/,/,i
COc1ccccc1NC(C)C(=O)N/N=C/c1ccccc1OCc1cccc(Br)c1 (stereo unspecified),0.24,-6,-7.3*,i,i,i
Cc1ccc(F)c(NC(=O)c2ccc(Cn3cc(Cl)cn3)cc2)c1,0.09,-10,i,i,i,i
SMILES,Kir21 block,hERG rescue,KCNK9 inh,KCNQ1 inh,KCNQ1 act,KCNK3 block
CC(C)(C)C1=CC=C(C(C)(C)C)C(=O)C1=O,0.55,-20,i,10*,i,/
COC(=O)c1ccccc1Oc1nc(Cl)cc(OC)n1,0.98,-5,i,i,i,i
O=C(CN1C(=O)COc2ccccc21)N1CCN(C2CCCCC2)CC1,-1.2,-5,i,i,i,i
Cc1onc(-c2c(Cl)cccc2Cl)c1C(=O)ONC(=O)c1ccccc1,-5.2*,-8,i,i,i,i
CCOC(=O)N1CCN(c2nc(N(c3ccccc3)c3ccccc3)nc(-n3ccnc3)n2)CC1,-0.67,-13,i,8*,i,/
COCCNC(=O)C(c1ccc(C)o1)N(Cc1ccc(OC)cc1)C(=O)Cn1nnc2ccccc21 (stereo unspecified),0.22,6.5*,i,i,i,i
Cc1ccccc1OCC(=O)N=Nc1c(O)n(C)c2ccccc12,-1.6,0,i,i,8*,i
CCOC(O)[C@H]1N[C@@H](c2ccc(Cl)cc2)[C@@H]([N+](=O)[O-])[C@@H]1c1ccccc1 (stereo partly specified),-1.5,-4,-7.1*,i,i,i
Nc1nc(Nc2ccc(Cl)cc2)nc2ccccc12,-14*,-26,i,i,i,i
C=CCNc1nc(N2CCCCC2)c(C#N)c2c1CN(Cc1ccccc1)CC2,-1.2,-19,i,i,i,-11*
COC(=O)CNc1nc(Cl)nc(Nc2ccc(C)cc2)n1,-0.43,6.7*,i,i,i,i
CN(Cc1nc(-c2cccnc2)no1)S(=O)(=O)c1ccc2ccccc2c1,-4.8*,-11,i,i,i,i
COc1ccc2cc(C=NS(=O)(=O)c3ccc(C)cc3)n(C)c2c1,/,/,/,/,/,i
CCOc1cccc(CNc2ccc(O)cc2)c1OCc1ccc(Cl)cc1Cl,-0.05,-2,i,i,i,i
N=c1oc2cc(O)ccc2cc1C(=O)Nc1ccc(Cl)cc1,0.35,-7,i,6*,i,i
CCn1c(=N)c(S(=O)(=O)c2ccc(C)cc2)cc2c(=O)n3ccccc3nc21,-1.3,-2,i,i,i,/
CCC(=O)c1ccc(OCC(O)CN(CCc2ccccc2)Cc2ccccc2)cc1 (stereo unspecified),-1.8,-21,i,7*,i,i
C/C(=N\NS(=O)(=O)c1ccc(C(C)(C)C)cc1)c1ccccc1,1.1,-6,i,6*,i,i
COc1cc(NCCCn2ccc(NC(=O)OCc3ccccc3)nc2=O)cc(OC)c1OC,/,/,/,/,/,i
OCCCNCc1ccc(N(c2ccccc2)c2ccccc2)cc1,-12*,-9,i,i,i,i
Cc1nc2c(c(C)nn2-c2ccccc2)c(C)c1CCC(=O)Nc1ccc(CN2CCCC2)cc1,-9*,-13,i,i,i,i
COc1ccc(-c2cc3nc(C)cc(N4CC(C)CC(C)C4)n3n2)cc1 (stereo unspecified),-0.44,-12,i,6*,i,i
Nc1c(-c2ccccc2Cl)cnn1-c1cccc([N+](=O)[O-])c1,1.1,-12,-7.6*,i,i,i
